Here are results for 4 molecules from ChEMBL document CHEMBL5032499, “A Druglike Small Molecule that Targets r(CCUG) Repeats in Myotonic Dystrophy Type 2 Facilitates Degradation by RNA Quality Control Pathways” (J Med Chem, 2021).

Structures are written as SMILES. The source made the active and inactive calls. The rule behind the calls is not given here.

A short description of series [1]: Induction of disruption of r(CCUG)12-MBNL1 complex (unknown origin) incubated for 15 mins by TR-FRET assay. The arrangement: species or system Homo sapiens. A digest of the protocol:
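Biotinylated r(CCUG)12 was folded at 60 °C for 5 min in 20 mM HEPES pH 7.5, 110 mM KCl, 10 mM NaCl. It was then brought to assay buffer (plus 2 mM MgCl2, 2 mM CaCl2, 5 mM DTT, 0.1% BSA, 0.5% Tween-20) and preincubated 15 min with MBNL1-His6 (final 80 nM RNA, 60 nM protein). Compound was added for 15 min, then streptavidin-XL665 (40 nM) and anti-His6-Tb (0.44 ng/μL) for 30 min at room temperature. TR-FRET 545/665 ratios were read; IC50 was taken from dose-response fits.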
(In general: In TR-FRET formats the signal depends on donor and acceptor labels being close together.)

The species named for series [2] is Homo sapiens. Description: Inhibition of r(CCUG)12-MBNL1 complex formation (unknown origin) assessed as rescue of IR exon 11 splicing defect at 5 uM by RT-PCR analysis. Also on record: scale not given: the % may be the effect or the level left. The method in brief: (§1)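 DM2 patient fibroblasts were treated at ~40% confluency for 48 h. About 1 μg of total RNA was reverse transcribed, and IR exon 11 was PCR-amplified for 35 cycles (95 °C/58 °C/72 °C). Products were resolved on 2% agarose stained with ethidium bromide and quantified by densitometry. Percent rescue was calculated as (DM2 untreated − treated exclusion)/(DM2 untreated − WT exclusion) × 100.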

Series [3] concerns Fibroblast. Description: Cytotoxicity against DM2 patient derived fibroblast assessed as cell viability at 5 uM incubated for 48 hrs by Cell Titre-Glo assay. It counts as cell-based. The conditions noted are these: human. The method in brief: (§2)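 DM2 patient-derived fibroblasts were grown in high-glucose DMEM with 20% FBS at 37 °C, 5% CO2. After 48 h of compound treatment, viability was read as CellTiter-Glo luminescence after 10 min at room temperature (n = 6 replicates, one independent experiment).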

For series [4], the species on record is Homo sapiens. Description: Inhibition of r(CCUG)12-MBNL1 complex formation (unknown origin) assessed as rescue of IR exon 11 splicing defect at 1 uM by RT-PCR analysis. The arrangement: scale not given: the % may be the effect or the level left. A digest of the protocol: as §1
Series [5] in a line: Binding affinity to r(CCUG)12 (unknown origin) assessed as apparent dissociation constant incubated for 30 mins by microscale thermophoresis. Also on record: species or system Homo sapiens. The conditions noted are these: read-out: Kd(app). The method in brief:
(§3)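 Microscale thermophoresis with Cy5-labeled RNA (5 nM) folded in 8 mM Na2HPO4 pH 7.0, 185 mM NaCl, 1 mM EDTA at 60 °C for 5 min, then slowly cooled. The RNA was added to 1:1 serial compound dilutions in the same buffer, giving 0.05% Tween-20 final, and held 30 min at room temperature. Kd was fit to a quadratic binding equation; values are the mean of two independent experiments.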
(In general: In MST a laser heats a spot of the sample, and binding alters the fluorescence response.)

A short description of series [6]: Binding affinity to Base-paired RNA (unknown origin) assessed as dissociation constant incubated for 30 mins by microscale thermophoresis. Also on record: species or system Homo sapiens. A digest of the protocol:
as §3

In series [7] the test system is Fibroblast. Description: Inhibition of r(CCUG)12-MBNL1 complex formation in DM2-patient derived fibroblast assessed as reduction in complex in nuclear foci per cell at 5 uM by immunofluorescence imaging analysis. It counts as tissue-based. Particulars: Homo sapiens.
Series [8] relates to Fibroblast. Description: Effect on MAP4K4 exon 22a splicing in DM2-patient derived fibroblast. It counts as tissue-based. The conditions noted are these: Homo sapiens.
In series [9] the test system is Fibroblast. Description: Reduction in CNBP intron 1 level in DM2 patient derived fibroblast at 5 uM by RT-qPCR analysis. Particulars: Homo sapiens. It counts as functional, tissue-based. The method in brief: (§4)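 DM2 patient fibroblasts (DMEM, 20% FBS) were treated at 40% confluency for 48 h. Total RNA was then extracted and transcript levels were measured by RT-qPCR, normalized to GAPDH (n = 6 replicates per concentration, 2 independent experiments).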

The test system of series [10] is Fibroblast. Description: Reduction in CNBP intron 1 level in DM2 patient derived fibroblast at 1 uM by RT-qPCR analysis. It counts as functional, tissue-based. The conditions noted are these: Homo sapiens. The method in brief:
as §4
On the technique in general: Quantitative PCR measures a nucleic acid by following its amplification.

The test system of series [11] is Fibroblast. Description: Effect on CNBP mature mRNA level in DM2 patient derived fibroblast at 0.2 to 5 uM by RT-qPCR analysis. Particulars: Homo sapiens, dose 0.2-5 µM. It counts as functional, tissue-based. The method in brief: as §4
Series [12] deals with Fibroblast. Description: Effect on CNBP mature mRNA level in wild type human fibroblast at 0.2 to 5 uM by RT-qPCR analysis. It counts as functional, tissue-based. The conditions noted are these: dose 0.2-5 µM. A digest of the protocol:
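Wild-type GM07492 fibroblasts were grown in MEM with 10% FBS. They were treated at 40% confluency for 48 h, and total RNA was extracted. Transcript level was measured by RT-qPCR normalized to GAPDH (n = 6 per concentration, 2 independent experiments).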

Series [13] has as its system Fibroblast. Description: Effect on IR exon 11 exclusion in wild type human fibroblast at 0.2 to 5 uM by RT-qPCR analysis. It counts as functional, tissue-based. The conditions noted are these: dose 0.2-5 µM.
The species entered for series [14] is Homo sapiens. Description: Binding affinity to r(GACAGCCUGCUGUC)2 duplex (unknown origin) assessed as positive phase signal at 300 uM by waterLOGSY NMR spectroscopy. The method in brief: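 For WaterLOGSY NMR, each compound at 300 μM was run alone or with 15 μM RNA (20:1 compound:RNA) in H2O containing 5% D2O by volume.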
For series [15], the species on record is Homo sapiens. Description: Binding affinity to r(GACAGCCUGCUGUC)2 (unknown origin) duplex assessed as resonance shift in H6 and H8 protons of RNA […] by 1D NMR spectroscopy. A digest of the protocol: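 For 1D NMR, RNA at 100 μM in 100% D2O was titrated with compound at 0.5, 1.0, 1.5 and 2.0 compound:RNA molar ratios, each in a separate sample.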
Series [16] has as its system Fibroblast. Description: Cytotoxicity against DM2 patient derived fibroblast assessed as cell viability upto 20 uM incubated for 48 hrs by Cell Titre-Glo assay. It counts as cell-based. Particulars: human. The method in brief:
as §2

The term IC50 denotes the concentration that gives 50% inhibition. One may read the inhibition as the drop in the measured response relative to a control, in per cent.

The molecule `Cc1ccc2nc(Nc3ccc4nc(C)sc4c3)nc(NCCCO)c2c1` gave an IC50 in series [1] of 2 µM. Further, the Activity is 30% in the series listed under Homo sapiens [2], “Non-Toxic” in the series on Fibroblast [3] and 33% in the series listed under Homo sapiens [4]. The results for the Kd in [5] and in [6] were 0.192 µM and > 20 µM, respectively. Moreover, the inhibition with Fibroblast [7] was 30%. Moreover, the result in the series with Fibroblast [8], in the series with Fibroblast [11], with Fibroblast [12] and in the series with Fibroblast [13] was inactive. Further, the result in the series with Fibroblast [9] and with Fibroblast [10] was Active.

In [1], `Cc1ccc2nc(Nc3ccc4nc(NCCN(C)C)sc4c3)nc(NCCCO)c2c1` displayed an IC50 of 4 µM. The outcome in the series listed under Homo sapiens [2] and in the series listed under Homo sapiens [4] was inactive. Also, the Activity entry in the series with Fibroblast [3] is “Non-Toxic”.

On to `COc1ccc(Nc2nc(NCCCO)c3ccccc3n2)cc1`, for which inhibition in [1] was half-maximal at 40 µM (IC50). In addition, the result in the series listed under Homo sapiens [14] and in the series filed under Homo sapiens [15] was Active. Further, the Activity result with Fibroblast [16] is “Non-Toxic”.

In series [1], `OCCCNc1nc(Nc2ccc3c(c2)OCCO3)nc2ccccc12` returned an IC50 of 50 µM. Further, the outcome in the series listed under Homo sapiens [14] and in the series listed under Homo sapiens [15] was Active. Further, the Activity entry was “Non-Toxic” in the series with Fibroblast [16], 50% in the series listed under Homo sapiens [2] and 12% in the series filed under Homo sapiens [4].
